Assay results from paper PMC9727797 (Molecular Biology of the Cell, 2022).
pIC50: −log10 of the molar value.

What was measured:
KIF15-N700 = target: T1, KIF15-N700 (Homo sapiens, UniProt Q9NS87); assay: Microtubule gliding assay; format: biochemical
T1 sequence (Q9NS87 1-700 limits assumed): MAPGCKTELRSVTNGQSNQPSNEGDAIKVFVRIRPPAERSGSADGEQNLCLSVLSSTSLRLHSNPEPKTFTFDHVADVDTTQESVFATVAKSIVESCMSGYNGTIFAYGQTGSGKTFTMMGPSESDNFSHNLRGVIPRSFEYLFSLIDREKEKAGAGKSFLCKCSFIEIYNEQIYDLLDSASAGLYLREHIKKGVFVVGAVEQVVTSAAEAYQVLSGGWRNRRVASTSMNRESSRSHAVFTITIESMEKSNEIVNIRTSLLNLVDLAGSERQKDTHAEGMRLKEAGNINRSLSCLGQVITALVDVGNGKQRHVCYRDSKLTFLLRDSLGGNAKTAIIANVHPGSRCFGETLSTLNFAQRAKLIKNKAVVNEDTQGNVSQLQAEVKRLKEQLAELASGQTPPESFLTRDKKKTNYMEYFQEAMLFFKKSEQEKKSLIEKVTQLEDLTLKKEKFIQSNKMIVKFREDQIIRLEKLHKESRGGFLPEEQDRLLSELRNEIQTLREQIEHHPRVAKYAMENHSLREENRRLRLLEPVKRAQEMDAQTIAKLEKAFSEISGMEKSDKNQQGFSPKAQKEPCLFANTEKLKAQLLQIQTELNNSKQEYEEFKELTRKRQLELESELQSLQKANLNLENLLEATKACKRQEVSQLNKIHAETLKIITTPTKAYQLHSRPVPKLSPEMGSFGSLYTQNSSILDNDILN
Method in brief: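 His6-KIF15-N700 was expressed in High Five insect cells, then purified by Ni-NTA and Superdex 200 gel filtration. Microtubule gliding was imaged every 5 s for 1 min at 100×. Velocity was taken as distance travelled in 1 min, from ≥15 microtubules at each of three slide locations (n ≥ 50 per slide). Concentration-response curves used eight concentrations from 10 nM up to 30 or 100 µM, in triplicate. Single-point derivative tests used 25 µM.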

KIRC-1 cells = assay: Preanaphase spindle monopolarity, KIRC-1 cells; format: cell-based, human
Method in brief: (§1)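 TP53–/– RPE-1 and KIRC-1 cells were grown in DMEM with 10% FBS, penicillin and streptomycin; KIRC-1 medium also contained 10 μM STLC. Cells on coverslips were treated overnight with increasing test-compound concentrations or DMSO. They were then methanol-fixed and stained for KIF15, tubulin and DNA. Preanaphase spindles were scored monopolar or bipolar, in triplicate with n = 100 per replicate (± SEM).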

TP53–/– RPE-1 cells = assay: Preanaphase spindle morphology, RPE-1 cells; format: cell-based, human; conditions: increasing concentrations
Method in brief: as §1

[1] = Precipitation observed in culture media; format: physicochemical
HSET = target: T2, HSET (Homo sapiens, UniProt Q9BW19); assay: Microtubule gliding assay, HSET; format: biochemical; conditions: 24 µM Munesib-1 or 100 µM Fift-IN
T2 sequence (Q9BW19 1-673): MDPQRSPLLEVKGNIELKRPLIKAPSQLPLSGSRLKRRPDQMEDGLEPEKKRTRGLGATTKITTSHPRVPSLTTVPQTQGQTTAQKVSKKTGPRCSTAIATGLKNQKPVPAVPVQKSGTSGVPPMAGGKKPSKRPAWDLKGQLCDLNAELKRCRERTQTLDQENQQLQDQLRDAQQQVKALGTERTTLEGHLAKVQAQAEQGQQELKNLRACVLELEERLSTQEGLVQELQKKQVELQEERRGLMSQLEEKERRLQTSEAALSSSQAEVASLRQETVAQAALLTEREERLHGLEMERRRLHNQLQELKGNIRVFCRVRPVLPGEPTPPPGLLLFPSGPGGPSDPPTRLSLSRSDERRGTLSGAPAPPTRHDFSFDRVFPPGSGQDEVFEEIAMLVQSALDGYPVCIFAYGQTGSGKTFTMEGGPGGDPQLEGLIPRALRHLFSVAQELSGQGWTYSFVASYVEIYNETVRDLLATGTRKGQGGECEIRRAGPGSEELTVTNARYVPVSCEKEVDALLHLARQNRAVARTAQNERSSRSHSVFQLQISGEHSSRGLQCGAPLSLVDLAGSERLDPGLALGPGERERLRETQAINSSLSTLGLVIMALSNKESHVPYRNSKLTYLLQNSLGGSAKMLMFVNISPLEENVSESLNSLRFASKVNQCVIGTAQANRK
Method in brief: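 Gliding assays with other motors used His6-Eg5, His6-EGFP-HSET or K560 (truncated kinesin-1), with test compound at 24 µM or 100 µM. Frames were captured every 5 s for 1 min at 100×. Velocity was the distance travelled in 1 min, from ≥15 microtubules at each of three locations (n ≥ 50 per slide).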

RPE-1 cells = assay: Live cell imaging of metaphase duration; format: cell-based, human; conditions: Munesib-1 50 µM, Fift-IN and GW108X 25 µM
KIF15-N420 = target: T3, KIF15-N420 (Homo sapiens, UniProt Q9NS87); assay: Microtubule-dependent steady-state ATPase assay; format: biochemical; conditions: 2 mM ATP; for kcat, microtubule-dependent ATPase: fit ± 95% CI
T3 sequence (Q9NS87 1-420 limits assumed): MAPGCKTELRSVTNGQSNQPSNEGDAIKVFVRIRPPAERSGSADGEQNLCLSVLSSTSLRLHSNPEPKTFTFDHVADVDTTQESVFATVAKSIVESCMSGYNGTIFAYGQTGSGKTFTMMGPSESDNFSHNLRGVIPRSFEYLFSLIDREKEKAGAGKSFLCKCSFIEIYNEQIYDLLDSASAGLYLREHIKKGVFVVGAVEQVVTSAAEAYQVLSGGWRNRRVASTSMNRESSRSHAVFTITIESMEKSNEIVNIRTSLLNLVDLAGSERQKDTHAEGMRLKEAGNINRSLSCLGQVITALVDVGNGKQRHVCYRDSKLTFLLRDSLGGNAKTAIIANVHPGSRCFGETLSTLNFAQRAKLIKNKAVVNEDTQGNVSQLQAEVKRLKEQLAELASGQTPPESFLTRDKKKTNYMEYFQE
Method in brief: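 Microtubule-dependent KIF15-N420 ATPase used an NADH-coupled read-out (A340, 25°C), with rates normalised to active motor concentration. ATP was held at 2 mM and microtubules varied over eight concentrations from 0 to 8 μM. Test compound was at 3, 5, 20 or 30 μM, with a DMSO control. Michaelis-Menten fits were weighted by 1/SEM, n = 6–9 per microtubule concentration. kcat and Km are given as fit ± 95% CI.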

[2] = 24 µM Munesib-1 or 100 µM Fift-IN

- gliding velocity after removal of compound (wash-out) (KIF15-N700; 24 μM Munesib-1): nearly restored to baseline
- microtubule gliding on addition of compound (wash-in) (KIF15-N700; 24 μM Munesib-1): fully abrogated
- inhibition of microtubule gliding, KIF15 (KIF15-N700; [2]): robustly inhibited
- reversibility of inhibition (washout experiment) (KIF15-N700; [2]): reversible inhibitor
- % inhibition of KIF15 microtubule gliding activity (KIF15-N700; 25 µM, singlicate): completely eliminates
- pIC50 (KIF15-N700; IC50, microtubule gliding assay, KIF15-N700): 6.40
- fold stronger inhibitory action against KIF15 than Fift-IN (KIF15-N700; in vitro ATPase and microtubule gliding assays): roughly 10 fold
- solubility observation [1]: often precipitated in culture media
- inhibition of microtubule gliding, HSET (HSET): neither substantially inhibited
- kcat, microtubule-dependent ATPase (KIF15-N420; 3 μM compound): 8.5 ± 1 s^–1
- kcat, microtubule-dependent ATPase (KIF15-N420; 5 μM compound): 8.2 ± 3 s^–1
- kcat, microtubule-dependent ATPase (KIF15-N420; 30 μM compound): 11.6 ± 6 s^–1
- mode of inhibition with respect to microtubules (KIF15-N420): less conclusive
Compound: COC(=O)c1ccc2c(c1)N(C)S(=O)(=O)c1cnc(SC)nc1-2 [Munesib-1, Methyl 6-methyl-2-(methylthio)-6H-benzo[c]pyrimido[4,5-e][1,2]thiazine-8-carboxylate 5,5-dioxide]
- effect on monopolar spindles compared with Fift-IN (KIRC-1 cells; 75 μM): comparatively modest
- monopolar spindles (KIRC-1 cells; 75 μM): less than 70%
- monopolarity index relative to cells treated with DMSO (KIRC-1 cells; increasing concentrations): concentration-dependent increase
- effect on spindle morphology (TP53–/– RPE-1 cells): little effect on spindle morphology
- metaphase duration (metaphase plate formation until anaphase onset) (RPE-1 cells): no significant change in metaphase timing
